Drawing on ChEMBL document CHEMBL2346629, “Discovery and characterization of novel allosteric FAK inhibitors” (Eur J Med Chem, 2013), this text covers Activity for one compound.

In experiment [1] the test system is Tyrosine-protein kinase ABL1 (Homo sapiens), P00519 [T315I]. As to the kind of experiment: Inhibition of ABL1 T315I mutant (unknown origin) using [gamma-33P]ATP assessed as residual activity at 3 uM. Put shortly:
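Radiometric profiling across 288 kinases (261 wild-type, 27 mutant), run as an outsourced service. Inhibition read out as [gamma-33P]ATP incorporation into substrate.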

In experiment [2] the target is Protein kinase C eta type (Homo sapiens) (UniProt P24723). As to the kind of experiment: Inhibition of PKCeta (unknown origin) using [gamma-33P]ATP assessed as residual activity at 3 uM.
Chain of Protein kinase C eta type (Homo sapiens) (P24723 whole entry): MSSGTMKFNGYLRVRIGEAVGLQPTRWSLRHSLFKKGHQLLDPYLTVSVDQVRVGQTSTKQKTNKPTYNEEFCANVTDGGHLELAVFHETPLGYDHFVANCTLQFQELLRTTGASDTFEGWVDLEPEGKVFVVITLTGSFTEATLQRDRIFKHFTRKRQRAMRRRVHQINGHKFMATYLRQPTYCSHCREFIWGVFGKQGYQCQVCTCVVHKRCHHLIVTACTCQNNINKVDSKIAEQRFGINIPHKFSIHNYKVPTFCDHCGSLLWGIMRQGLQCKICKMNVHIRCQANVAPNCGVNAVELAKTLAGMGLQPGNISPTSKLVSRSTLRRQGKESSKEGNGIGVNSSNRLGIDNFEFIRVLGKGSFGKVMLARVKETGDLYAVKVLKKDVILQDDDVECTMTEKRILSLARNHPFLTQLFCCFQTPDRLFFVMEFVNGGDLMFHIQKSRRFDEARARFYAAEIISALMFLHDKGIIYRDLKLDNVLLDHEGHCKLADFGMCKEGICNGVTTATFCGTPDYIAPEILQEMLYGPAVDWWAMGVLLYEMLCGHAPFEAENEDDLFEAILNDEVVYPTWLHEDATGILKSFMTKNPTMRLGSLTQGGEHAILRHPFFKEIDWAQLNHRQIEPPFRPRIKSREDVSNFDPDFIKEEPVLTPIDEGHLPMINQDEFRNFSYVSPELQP

As to `CCc1ccc(-c2ccc3c(c2)-c2[nH]ncc2S(=O)(=O)N3C)cc1`, the Activity in experiment [1] and in experiment [2] was 93% each time.
